Screens as filed in PubChem.
Hits are enriched below; roughly 4.6% of the tested compounds scored in any of these assays.
Arr AP2 block: inhibitors of human beta-arrestin and AP2 interaction. FITC-arrestin peptide / GST-AP2 beads, flow cytometry; AP2 beta2 appendage carries R879A mutation. inhibition, % at 10 µM. 340,000 compounds, 0.31% hits;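 active = inhibition above a set limit, near 3 SD of compounds lacking own fluorescence, cut at about 54% in these data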;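 note: plate controls were DMSO wells for no effect and 5 µM unlabelled arrestin peptide for full effect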
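Material – GST-tagged AP2 beta2-adaptin appendage (R879A) on 4 µm glutathione beads · Probe or stimulus – fluorescein-tagged arrestin peptide at 50 nM final · Timing – 12 min plus 1 h, RT · Detection – bead flow cytometry, FITC channel · Read-out basis – inhibition as reduced fluorescein signal on beads, percent · Medium – PBS plus Tween 20 (0.05%) and BSA (0.1%)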
Pemphigus Ab inh: blocks pemphigus antibody binding to human desmoglein-3. AID 588358. 310,000 compounds, 0.48% hits. P32926. DSG3-coupled beads, scFv-anti-DSG3-GFP binding, flow cytometry; active compounds read low. binding (percent of control), % at 10 µM;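 active = binding more than 3 SD below its plate's average and above zero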;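 note: hits lower antibody fragment binding to DSG3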
PolyA inh: inhibitors of polyadenylation in S. cerevisiae | S. cerevisiae SKY197-pL101 polyadenylation reporter, beta-gal luminescence; efflux-impaired pdr1/pdr3 knockout yeast; score 100 = 6 SD above DMSO | activity score, % at 12 µM | 300,000 compounds, 0.02% hits;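 active = lowest replicate activity score at least 50, where 100 means six control SD above control mean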;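 note: yeast exposed to compound for 9 h at 30 °C; higher score means more reporter readthrough which indicates perturbed polyadenylation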
NLRP3 yeast inh: blocks the NALP3 inflammasome reconstituted in yeast; inhibition, % at 10 µM; Yeast reconstituted NLRP3/ASC/caspase-1, beta-gal luminescence, 24 h; 330,000 compounds, 0.39% hits;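 active = inhibition of 50% or more; inactive = inhibition below 50%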;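 note: plate controls were induced DMSO wells for no effect and uninduced yeast grown without galactose for full effect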
ALR inh: blocks human ALR sulfhydryl oxidase activity | AID 485317 | purified ALR, DTT oxidation, H2O2 HRP-luminol luminescence | inhibition, % (concentration not given with the values) | P55789 | 290,000 compounds, 3.8% hits;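 active = mean replicate inhibition above about 79%, with every replicate also reaching it, limit read from the data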
NALP1 inh: inhibitors of NALP1 inflammasome in yeast; S. cerevisiae NALP1/ASC/caspase-1 growth, X-gal OD620, 72 h; inhibition, % at 10 µM; 280,000 compounds, 0.61% hits; in the data active = inhibition mostly above about 24%, no sharp cut-off; inactive = mostly below about 32%
Arr AP2 CP1: human beta-arrestin and AP2 interaction inhibition, cherry pick; shares compounds with Arr AP2 block; GST-AP2 beads, FITC arrestin peptide binding, flow cytometry; GST-fused beta2-adaptin appendage, R879A mutant; inhibition, % at 10 µM; 1,300 compounds, 2% hits; AID 504908;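 active = inhibition above a set limit, roughly 3 SD of non-fluorescent compound noise, cut at about 38% in these data; inactive = inhibition at or below that limit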;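 note: loss of bead fluorescence from 50 nM FITC arrestin peptide bound to appendage; 0% = negative control wells and 100% = excess unlabelled arrestin peptide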
GST GSH counter: GST-GSH bead binding interference, counter-screen | shares compounds with Arr AP2 block | GST-fluorescein binding to GSH beads, fluorescence | inhibition, % at 10 µM | 1,300 compounds, 2% hits | AID 588338;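 active = inhibition above 50%, about 3 SD of the inhibition seen with non-fluorescent compounds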;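 note: fluorescein maleimide labelled GST captured on 4 micron glutathione beads; higher means more loss of bead fluorescence from quenching or blocked binding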
Active calls of the source: *; ? = inconclusive; / = no result given.

SMILES	Arr AP2 block	Pemphigus Ab inh	PolyA inh	NLRP3 yeast inh	ALR inh	NALP1 inh	Arr AP2 CP1	GST GSH counter
Cn1c(C(=O)NC2CCCCC2)cc2c(=O)n3ccccc3nc21	60*	103	2	23	-2	18	-2	-5
CCOC(=O)C1=C(COC(=O)CCOc2ccc(C)cc2)NC(=O)NC1C (stereo unspecified)	12	99	6	10	19	/	-5	-11
CCc1ccc2[nH]c(=O)c(CN(CCN(CC)CC)C(=S)NCc3ccco3)cc2c1	55*	110	3	5	-42	13	9	-7
COc1ccc2nc(-c3ccco3)c(-c3ccco3)nc2c1	30	91	3	15	10	9	/	/
CCN(CC)c1ccc(Nc2nc(N3CCOCC3)c3ccccc3n2)cc1	59*	101	-15	9	99*	17	13	11
O=C(NCCN1CCOCC1)NC1(C(F)(F)F)Oc2ccccc2O1	-4	106	-5	4	/	16	/	/
O=C(/C=C/c1ccc(Cl)cc1)NC(=S)Nc1ccc(CN2CCOCC2)cc1	105*	82	-18	16	3	26	8	-5
Cc1cc(S(=O)(=O)NC(C)C)ccc1OCC(=O)Nc1ccc2c(c1)OCCO2	63*	94	16	16	-1	-11	23	-7
CCCCCOC(=O)CCN1C(=O)/C(=C2\SC(=S)N(CCC(=O)OCCCCC)C2=O)SC1=S	56*	103	5	16	-7	9	1	-2
CC1CC(C)CN(CCCNC(=O)C2CCCN(S(=O)(=O)N3CC(C)CC(C)C3)C2)C1 (stereo unspecified)	6	97	-6	8	-1	14	/	/
CC1=Nc2ccccc2N=C(NC(=O)c2ccccc2)C1c1ccc(Cl)cc1 (stereo unspecified)	-2	107	-23	16	0	-3	/	/
COc1ccc(S(=O)(=O)c2ccc(OCC3CO3)cc2)cc1 (stereo unspecified)	64*	109	4	14	0	1	12	-2
CC(=O)Nc1c(Cl)c2c(c(Cl)c1Br)-c1ccc(Cl)cc1C2	-7	111	/	/	/	/	/	/
C=CCc1c(C)[nH]c2c(OC)cccc2c1=S	1	102	2	25	-6	-18	/	/
Cc1ccc(-n2c(=O)[nH]c3c(oc4ccccc43)c2=O)cc1	-11	104	-7	-8	0	-14	/	/
O=C(NCC(F)(F)F)N1CCOCC1	68*	104	-1	19	5	8	5	-6
CC(OC(=O)/C=C/c1cccs1)C(=O)Nc1ccc(C(N)=O)cc1 (stereo unspecified)	2	100	/	13	-8	/	/	/
CC(C)c1ccc(NC(=O)Nc2cnccn2)cc1	-7	101	?	28	-3	17	-2	-5
C=CCn1c(-c2ccc(OC)cc2)nc2ccccc21	98*	95	-15	21	7	/	-12	2
CCOC(=O)/C=C1\SC(C)C(=O)N1CC(=O)N(CCC#N)c1ccccc1 (stereo unspecified)	4	95	/	13	-1	/	/	/
CC(=NNC(=S)N1CCN(c2ccccn2)CC1)c1nccs1	-12	90	/	/	/	/	/	/
Cc1ccc(Cn2c(SCc3cccnc3)nc3c2c(=O)n(C)c(=O)n3C)cc1	-6	96	-8	9	0	10	/	/
Cc1cccc(/C=C/c2onc(C)c2S(=O)(=O)N2CCC(C(=O)N3CCCCC3)CC2)c1	55*	101	6	10	-4	22	5	-1
Cc1cc(Cl)ccc1NC(=O)CCC(=O)N/N=C/c1cc([N+](=O)[O-])ccc1O	105*	82	-16	14	-3	14	-1	3
O=C(Nc1ccc(Cl)c(Cl)c1)Nc1ccc([N+](=O)[O-])cn1	27	88	11	11	-10	29	/	/
COc1ccccc1N1CCN(S(=O)(=O)CCNC(=O)/C=C/c2ccc3c(c2)OCO3)CC1	/	104	/	/	/	/	/	/
